Results as given in publication PMC9890135 (Molecular Cancer Therapeutics, 2022).
Read-outs that look alike come from different tables or passages of the source.

Tests used:
MET = MET (Homo sapiens, UniProt P08581, DEL964-1010); assay: Inhibition of receptor phosphorylation, ELISA, Hs 746T cells; assay type: cell-based
VEGFR2 = VEGFR2 (Homo sapiens, UniProt P35968); assay: Inhibition of receptor phosphorylation, ELISA, HUVEC/VEGF165; assay type: cell-based; conditions: Cellular IC50 ± SD, VEGFR2 autophosphorylation, serum-free
AXL = target: T1, AXL (Homo sapiens, UniProt P30530); assay: Inhibition of receptor phosphorylation, ELISA, A-172 cells/GAS6; assay type: cell-based
T1 sequence (P30530 26-894): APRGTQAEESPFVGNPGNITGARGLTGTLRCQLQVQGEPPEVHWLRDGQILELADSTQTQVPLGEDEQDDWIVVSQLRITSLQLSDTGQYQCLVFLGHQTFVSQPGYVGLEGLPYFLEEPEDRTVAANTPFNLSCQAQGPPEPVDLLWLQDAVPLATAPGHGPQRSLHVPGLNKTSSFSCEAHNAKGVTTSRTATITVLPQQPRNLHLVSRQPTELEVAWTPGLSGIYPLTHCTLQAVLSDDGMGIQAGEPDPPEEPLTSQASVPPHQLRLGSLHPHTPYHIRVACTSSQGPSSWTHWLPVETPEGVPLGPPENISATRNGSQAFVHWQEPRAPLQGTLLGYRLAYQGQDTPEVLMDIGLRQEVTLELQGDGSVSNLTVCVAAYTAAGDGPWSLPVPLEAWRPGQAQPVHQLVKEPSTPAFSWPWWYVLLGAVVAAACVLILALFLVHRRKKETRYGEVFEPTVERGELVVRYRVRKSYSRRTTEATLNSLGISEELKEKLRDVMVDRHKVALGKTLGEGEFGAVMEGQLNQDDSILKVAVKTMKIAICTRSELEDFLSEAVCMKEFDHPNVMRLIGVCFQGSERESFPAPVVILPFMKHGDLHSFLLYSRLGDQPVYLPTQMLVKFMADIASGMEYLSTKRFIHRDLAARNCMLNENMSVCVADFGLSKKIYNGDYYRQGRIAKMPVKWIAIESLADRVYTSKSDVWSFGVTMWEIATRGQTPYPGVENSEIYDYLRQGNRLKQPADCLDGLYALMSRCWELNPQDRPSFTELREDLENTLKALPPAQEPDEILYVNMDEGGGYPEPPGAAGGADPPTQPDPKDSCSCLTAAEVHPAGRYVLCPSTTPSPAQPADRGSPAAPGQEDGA

SNU-5 cells = assay: Cellular proliferation, BrdU incorporation ELISA; assay type: cell-based; conditions: Homo sapiens, SNU-5, 48 h, read-out: Proliferation IC50
Procedure, shortened: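 SNU-5 seeded at 7,500 cells/well in triplicate in IMDM + 10% FBS + 1% penicillin-streptomycin, overnight at 37°C, 5% CO2. Serial dilutions added for 48 h. BrdU labelling 2 h at 37°C. Plates spun 300 × g, 10 min before medium removal. FixDenat 30 min at RT, anti-BrdU-POD 90 min at RT, washes, chemiluminescent read.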

HUVEC cells = assay: Cellular proliferation, BrdU incorporation ELISA; assay type: cell-based; conditions: Homo sapiens, 48 h, read-out: Proliferation IC50
Procedure, shortened: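 HUVEC seeded at 1,500 cells/well in triplicate in VEGF-containing endothelial growth medium, overnight at 37°C, 5% CO2. Serial dilutions added for 48 h. BrdU labelling 2 h at 37°C, FixDenat 30 min at RT, anti-BrdU-POD 90 min at RT, washes, then chemiluminescent substrate read.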

[1] = tested on: human xenograft murine models; assay: Murine xenograft models overall; assay type: in vivo, mice; conditions: after 14 days of daily 10 mg/kg treatments
Procedure, shortened: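 Human tumour cells inoculated into the rear flank. Mice randomised at mean volumes of ~200 mm3 (Hs 746T), ~120 mm3 (MDA-MB-231), ~100 mm3 (NCI-H441) or ~90 mm3 (SNU-5). Oral gavage once daily with test compound or vehicle. Tumour volume and body weight measured at least twice weekly. […], using mean volumes at extraction and dosing start.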

MC38 tumors = assay: MC38 syngeneic tumor model, XL092 and ICI combination studies; assay type: in vivo, mice; conditions: XL092 3 mg/kg orally once a day, anti-PD-1 5 mg/kg twice a week for 2 weeks i.p., 35 days
CT26 tumors = assay: CT26 syngeneic colorectal cancer survival model; assay type: in vivo, mice; conditions: XL092 30 mg/kg orally once a day, anti-PD-1 10 mg/kg every 3–4 days i.p.
Procedure, shortened: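 CT26 syngeneic mice randomised at ~90 mm3. Treatment: oral test compound 30 mg/kg once daily for 34 days, with or without anti-PD-1 antibody (10 mg/kg i.p. every 3–4 days for 5 weeks, diluted in sterile PBS), or vehicle. Animals sacrificed at tumour volume 2,500 mm3; survival analysed by Kaplan–Meier.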

peripheral leukocytes = assay: Peripheral immunocytes by flow cytometry in MC38 tumor-bearing mice; assay type: in vivo; conditions: 7 days, XL092 30 mg/kg
Procedure, shortened: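 Female C57BL/6 mice (5–6 weeks) inoculated s.c. with 1 × 10^6 MC38 cells, randomised at ~200 mm3. […] single-cell suspensions surface-stained with a lineage panel plus fixable viability dye. Medians compared by Mann–Whitney U.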

[2] = tested on: primary human CD14+ monocyte-derived M2 macrophages; assay: Macrophage M2 to M1 repolarization; assay type: cell-based; conditions: 2, 4, and 6 μmol/L XL092 for 7 days; 5 donors
Procedure, shortened: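 CD14+ monocytes (1.0 × 10^6 cells/mL) differentiated 6 days into M2 macrophages, then cryopreserved. Thawed cells seeded at 2.0 × 10^5/well in M2 differentiation medium and exposed to 2, 4 or 6 μmol/L for 7 days at 37°C, 5% CO2, with medium and compound renewed on day 4; triplicate per donor, 5 donors. After Fc block, stained with anti-CD163 and 7-AAD. Viable CD163−/CD163+ ratio expressed as fold change versus DMSO.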

[3] = tested on: panel of 405 protein kinases; assay: KinaseProfiler 33P radiometric kinase assay, panel; assay type: biochemical
Procedure, shortened: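 Radiometric 33P-phosphoryl transfer assay measuring catalytic activity of recombinant active kinase domains across the profiling panel.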

[4] = humans; preliminary phase I data (NCT03845166); cited from earlier work
[5] = rats; cited from earlier work

Chain of VEGFR2 (P35968 20-1356): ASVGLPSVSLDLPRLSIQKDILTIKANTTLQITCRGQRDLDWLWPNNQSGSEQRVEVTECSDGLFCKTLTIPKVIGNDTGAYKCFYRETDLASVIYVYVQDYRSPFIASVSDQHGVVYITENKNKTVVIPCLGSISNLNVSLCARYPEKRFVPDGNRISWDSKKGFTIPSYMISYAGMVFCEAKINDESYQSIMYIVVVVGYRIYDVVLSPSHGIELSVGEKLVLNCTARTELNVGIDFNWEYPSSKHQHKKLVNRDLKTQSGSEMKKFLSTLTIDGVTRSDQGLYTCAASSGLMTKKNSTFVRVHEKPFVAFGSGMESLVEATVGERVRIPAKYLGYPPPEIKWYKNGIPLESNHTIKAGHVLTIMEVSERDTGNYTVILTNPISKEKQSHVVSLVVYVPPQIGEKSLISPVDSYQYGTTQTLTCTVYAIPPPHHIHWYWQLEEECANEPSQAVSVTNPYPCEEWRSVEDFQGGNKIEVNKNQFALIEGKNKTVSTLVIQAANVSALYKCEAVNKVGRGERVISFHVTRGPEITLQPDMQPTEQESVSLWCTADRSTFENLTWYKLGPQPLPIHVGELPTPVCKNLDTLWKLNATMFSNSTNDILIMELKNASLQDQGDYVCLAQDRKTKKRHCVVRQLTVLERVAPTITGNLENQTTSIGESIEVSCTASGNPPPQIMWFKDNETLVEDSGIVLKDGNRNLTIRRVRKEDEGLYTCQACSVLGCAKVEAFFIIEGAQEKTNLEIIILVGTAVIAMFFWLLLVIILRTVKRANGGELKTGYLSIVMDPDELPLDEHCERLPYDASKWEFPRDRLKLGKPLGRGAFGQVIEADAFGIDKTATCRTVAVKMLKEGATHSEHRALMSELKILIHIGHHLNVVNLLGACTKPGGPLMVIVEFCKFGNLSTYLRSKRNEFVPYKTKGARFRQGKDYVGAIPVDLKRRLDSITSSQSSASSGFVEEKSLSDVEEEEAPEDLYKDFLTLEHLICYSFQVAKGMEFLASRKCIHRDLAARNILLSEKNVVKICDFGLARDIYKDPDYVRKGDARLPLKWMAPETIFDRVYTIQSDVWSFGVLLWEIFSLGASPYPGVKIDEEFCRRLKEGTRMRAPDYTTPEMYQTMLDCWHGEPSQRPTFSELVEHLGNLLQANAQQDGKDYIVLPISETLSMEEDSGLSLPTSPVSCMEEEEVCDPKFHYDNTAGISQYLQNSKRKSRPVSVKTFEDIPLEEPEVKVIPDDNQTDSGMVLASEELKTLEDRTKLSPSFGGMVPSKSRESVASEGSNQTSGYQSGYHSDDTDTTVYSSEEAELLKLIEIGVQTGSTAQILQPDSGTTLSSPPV

## CNC(=O)c1cc2c(Oc3ccc(NC(=O)C4(C(=O)Nc5ccc(F)cc5)CC4)cc3)ccnc2cc1OC [XL092]
MET
  IC50: 0.0254 ± 0.00132 µM
VEGFR2
  IC50: 0.00157 ± 0.00152 µM
AXL
  IC50: 0.00389 ± 0.00161 µM
SNU-5 cells
  IC50: 0.0989 µM
HUVEC cells
  IC50: 0.0104 µM
[1]
  TGI (summary over several models): ≥ 70%
MC38 tumors
  TGI compared with vehicle: significant TGI
CT26 tumors
  survival to the end of the 34-day dosing regimen: 20%
Peripheral leukocytes
  peripheral CD4+ T cells relative to vehicle: significant increases
Peripheral leukocytes; antibodies 5 mg/kg
  peripheral B cells relative to vehicle: significant increases
  peripheral myeloid cells relative to vehicle: significant decreases
[2]
  M1 (CD163-negative) to M2 (CD163-positive) ratio: dose-dependent increases
[3]; kinase profiling
  activity against serine or threonine kinases: No activity
[3]; single concentration of 1 μmol/L, panel of 405 protein kinases
  inhibition of additional RTKs and TKs: ≥ 70%
[4]
  half-life: approximately 24 hours
[5]
  half-life: approximately 7 hours
